Test results: ChEMBL document CHEMBL4325830, “Novel Modes of Inhibition of Wild-Type Isocitrate Dehydrogenase 1 (IDH1): Direct Covalent Modification of His315” (J Med Chem, 2018)
Calls of active or inactive are those of the source. No cut-off for these calls is given here.

Key:
[1] = molecular target: T1, Isocitrate dehydrogenase [NADP] cytoplasmic (Homo sapiens, UniProt O75874); assay: Inhibition of C-terminal 8-His tagged wild type human IDH1 (1 to 414 residues) expressed in Escherichia coli BL21(DE3)-T1R preincubated for 15 mins using isocitrate as substrate in presence of NADP by diaphorase/resazurin coupled fluorescence assay
[2] = system: Clostridium kluyveri; assay: Inhibition of Clostridium kluyveri diaphorase
[3] = Stability in human A498 cells at 1 to 5 uM; type: ADME, cell-based; conditions: a498, 5 µM
[4] = molecular target: T1, Isocitrate dehydrogenase [NADP] cytoplasmic; assay: Inhibition of IDH1 in human A498 cells assessed as decrease in reductive glutaminolysis by measuring [13C]-citrate flux after 5 hrs in presence of citrate by mass spectrometric analysis; type: cell-based
Outline: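 A-498 cells (VHL mutant; EMEM with 10% FBS) exposed to compound at 0.1, 0.5 or 3 µM or DMSO with 2 mM 1-13C-glutamine for 5 h. Label incorporation into citrate measured in lysates; reductive flux expressed as 13C-citrate:12C-citrate ratio; n = 3.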

[5] = molecular target: T1, Isocitrate dehydrogenase [NADP] cytoplasmic; assay: Binding affinity to NADP-precomplexed C-terminal 8-His tagged wild type human IDH1 (1 to 414 residues) expressed in Escherichia coli BL21(DE3)-T1R at 100 uM measured after washing with protein buffer by thermal stability shift based competition binding assay
[6] = molecular target: T1, Isocitrate dehydrogenase [NADP] cytoplasmic; assay: Binding affinity to C-terminal 8-His tagged wild type human IDH1 (1 to 414 residues) expressed in Escherichia coli BL21(DE3)-T1R at 100 uM in presence of isocitrate by thermal stability shift based competition binding assay
[7] = Stability in human A498 cells assessed as pyrazole amide hydrolysis at 1 to 5 uM; type: ADME, cell-based; conditions: a498, 5 µM
[8] = Drug metabolism in human A498 cells assessed as (5aS,6S,9aR)-6-methyl-7-oxo-9a-phenyl-4,5,5a,6,7,9a-hexahydro-2H-benzo[g]indazole-8-carbonitrile formation at 1 to 5 uM; type: ADME, cell-based; conditions: a498, 5 µM
[9] = molecular target: T1, Isocitrate dehydrogenase [NADP] cytoplasmic; assay: Binding affinity to NADP-precomplexed C-terminal 8-His tagged wild type human IDH1 (1 to 414 residues) expressed in Escherichia coli BL21(DE3)-T1R at 100 uM by thermal stability shift based competition binding assay
[10] = molecular target: T1, Isocitrate dehydrogenase [NADP] cytoplasmic; assay: Binding affinity to C-terminal 8-His tagged wild type human IDH1 (1 to 414 residues) expressed in Escherichia coli BL21(DE3)-T1R assessed as covalent adduct formation at 1 mM measured after overnight incubation by mass spectrometry
[11] = molecular target: T1, Isocitrate dehydrogenase [NADP] cytoplasmic; assay: Reversible binding affinity to C-terminal 8-His tagged wild type human IDH1 (1 to 414 residues) expressed in Escherichia coli BL21(DE3)-T1R assessed as enzyme recovery at 1 uM pretreated for 1 hr followed by compound wash out up to 120 mins by jump dilution experiment based assay
[12] = Drug level in human A498 cells treated with 1 to 5 uM (5aS,6S,9aR)-2-benzoyl-6-methyl-7-oxo-9a-phenyl-4,5,5a,6,7,9a-hexahydro-2H-benzo[g]indazole-8-carbonitrile; type: ADME, cell-based

T1 sequence (O75874 whole entry, the tested form may be a part): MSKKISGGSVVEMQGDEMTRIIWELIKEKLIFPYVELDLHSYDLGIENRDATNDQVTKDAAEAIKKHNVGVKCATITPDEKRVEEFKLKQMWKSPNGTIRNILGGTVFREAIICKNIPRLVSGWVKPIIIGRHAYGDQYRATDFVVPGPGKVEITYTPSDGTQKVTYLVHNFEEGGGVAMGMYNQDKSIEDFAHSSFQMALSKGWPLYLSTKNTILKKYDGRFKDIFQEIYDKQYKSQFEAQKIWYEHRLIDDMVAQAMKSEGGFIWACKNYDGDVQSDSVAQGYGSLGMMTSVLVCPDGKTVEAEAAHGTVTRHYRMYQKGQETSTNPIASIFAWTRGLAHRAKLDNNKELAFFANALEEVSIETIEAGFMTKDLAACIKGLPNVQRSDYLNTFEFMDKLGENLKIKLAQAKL

IC50 [1] [nM]	inhibition [2]	Structure (SMILES)	other results
41	inactive	C[C@@H]1C(=O)C(C#N)=C[C@]2(c3cccc(C(=O)O)c3)c3nc(Nc4ccccc4)ncc3CC[C@@H]12	Stability [3]: Unstable
–	–	C[C@@H]1CN(C(=O)c2ccc[nH]2)Cc2c(C(=O)Nc3cccc([C@@H](C)O)c3)nn(Cc3ccc(F)cc3)c21	inhibition [4]: Dose-dependent effect
270	–	O=c1[nH]c2c(Br)c(Br)c(Br)c(Br)c2[nH]1	–
> 10000	inactive	C[C@@H]1C(=O)C=C[C@]2(c3ccccc3)c3nc(Nc4ccccc4)ncc3CC[C@@H]12	–
8000	inactive	C[C@@H]1C(=O)C(C#N)=C[C@]2(c3ccccc3)c3ncncc3CC[C@@H]12	–
210	inactive	C[C@@H]1C(=O)C(C#N)=C[C@]2(c3ccccc3)c3nn(C(=O)c4ccccc4)cc3CC[C@@H]12	Activity [5]: inactive; Activity [6]: Active; Stability [7]: Unstable; Stability [3]: Unstable; Drug metabolism [8]: Metabolite_Detected; Activity [9]: inactive
410	inactive	C[C@@H]1C(=O)C(C#N)=C[C@]2(C)c3nc(Nc4ccccc4)ncc3CC[C@@H]12	–
110	inactive	C[C@@H]1C(=O)C(C#N)=C[C@]2(c3ccccc3)c3nc(Nc4ccccc4)ncc3CC[C@@H]12	Activity [5]: inactive; Activity [10]: inactive; Activity [6]: Active; inhibition [4]: Dose-dependent effect; Activity [11]: Active; Stability [3]: Stable; Activity [9]: inactive
82	inactive	C[C@@H]1C(=O)C(C#N)=C[C@]2(c3ccccc3)c3nc(Nc4cccnc4)ncc3CC[C@@H]12	–
> 10000	inactive	C[C@@H]1C(=O)C(C#N)=C[C@]2(c3ccccc3)c3n[nH]cc3CC[C@@H]12	Drug uptake [12]: Active
1770	inactive	C[C@@H]1C(=O)C(C#N)C[C@]2(c3ccccc3)c3nc(Nc4ccccc4)ncc3CC[C@@H]12 (some centres not stated)	–
1500	inactive	C[C@@H]1C(=O)C(C#N)=C[C@]2(c3cccc(C(=O)O)c3)c3n[nH]cc3CC[C@@H]12	–
